Shown are actives, neighbours in structure and some others; about 1.8% of the full set was active somewhere.
HKDC1 inhibitor: blocks human hexokinase HKDC1 activity. inhibition, % at 20 µM. AID 493160. Q2TB90. recombinant HKDC1, G6PDH/diaphorase resazurin coupled fluorescence. 340,000 compounds, 0.16% hits;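 active = inhibition above about 35% when tested at 20 µM, limit read from the data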
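Test system: HK5 enzyme. Quantity: 5 µg/mL HK5 final. Reagent: glucose and ATP substrates. Schedule: 90 min reaction incubation at room temperature, dark. Technique: resazurin-to-resorufin fluorescence via G6PDH and diaphorase coupling, 525/613 nm. Control set: DMSO wells with and without enzyme mix.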
STEP inh: STEP (human) phosphatase inhibition; recombinant STEP, OMFP fluorogenic substrate, fluorescence; inhibition, % at 20 µM; 360,000 compounds, 0.25% hits;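 active = inhibition at 20 µM, scaled per plate between control wells, above about 37%, limit read from the data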
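System: STEP phosphatase, cell-free reaction; Buffer or medium: Bis-Tris pH 6.0 buffer with DTT, detergent; Incubation: 20 min at room temperature, dark; Measured by: fluorescence, 480/540 nm.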
LMPTP inh: LMPTP (human) inhibition; inhibition, % at 20 µM; recombinant LMPTP-A, OMFP fluorogenic substrate, fluorescence intensity; 360,000 compounds, 0.22% hits; P24666;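 active = compounds that cut the enzyme signal by at least half of the control window in the single-dose screen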
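Test system: LMPTP-A phosphatase enzyme; input: 0.625 nM LMPTP-A final; reagent: OMFP substrate, 400 µM final; compound dosing: 20 µM single dose, 3% DMSO; incubation: 50 min dark incubation at room temperature; measured by: endpoint fluorescence intensity from OMFP dephosphorylation; measure: % inhibition relative to no-enzyme and uninhibited control wells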
Scp1 inh: blocks human Scp-1 phosphatase activity; Q9GZU7; Recombinant Scp1, phosphopeptide, malachite green phosphate absorbance; inhibition, % at 20 µM; 340,000 compounds, 0.88% hits; AID 493091;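 active = inhibition above about 50% at 20 µM, limit read from the data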
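Test system: SCP-1 phosphatase catalytic domain, residues 76-261; measured by: colorimetric phosphate reagent with accelerator and stabiliser, absorbance at 630 nm; timing: enzyme reaction 45 min at room temperature, colour 5 min, stabilisation 30 min; also added: Phosphorylated 17-residue peptide substrate; compound dosing: one concentration, 20 µM, with 1.0% DMSO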
DNMT1 inh: DNMT1 (human) enzyme inhibition; DNMT1 molecular beacon, Hinp1I cleavage, fluorescence; inhibition (reported as % activation of signal), % at 10 µM; P26358; AID 588458; 360,000 compounds, 0.83% hits; in the data active = inhibition above about 50%
Target sequence (P26358 504-1616 limits assumed): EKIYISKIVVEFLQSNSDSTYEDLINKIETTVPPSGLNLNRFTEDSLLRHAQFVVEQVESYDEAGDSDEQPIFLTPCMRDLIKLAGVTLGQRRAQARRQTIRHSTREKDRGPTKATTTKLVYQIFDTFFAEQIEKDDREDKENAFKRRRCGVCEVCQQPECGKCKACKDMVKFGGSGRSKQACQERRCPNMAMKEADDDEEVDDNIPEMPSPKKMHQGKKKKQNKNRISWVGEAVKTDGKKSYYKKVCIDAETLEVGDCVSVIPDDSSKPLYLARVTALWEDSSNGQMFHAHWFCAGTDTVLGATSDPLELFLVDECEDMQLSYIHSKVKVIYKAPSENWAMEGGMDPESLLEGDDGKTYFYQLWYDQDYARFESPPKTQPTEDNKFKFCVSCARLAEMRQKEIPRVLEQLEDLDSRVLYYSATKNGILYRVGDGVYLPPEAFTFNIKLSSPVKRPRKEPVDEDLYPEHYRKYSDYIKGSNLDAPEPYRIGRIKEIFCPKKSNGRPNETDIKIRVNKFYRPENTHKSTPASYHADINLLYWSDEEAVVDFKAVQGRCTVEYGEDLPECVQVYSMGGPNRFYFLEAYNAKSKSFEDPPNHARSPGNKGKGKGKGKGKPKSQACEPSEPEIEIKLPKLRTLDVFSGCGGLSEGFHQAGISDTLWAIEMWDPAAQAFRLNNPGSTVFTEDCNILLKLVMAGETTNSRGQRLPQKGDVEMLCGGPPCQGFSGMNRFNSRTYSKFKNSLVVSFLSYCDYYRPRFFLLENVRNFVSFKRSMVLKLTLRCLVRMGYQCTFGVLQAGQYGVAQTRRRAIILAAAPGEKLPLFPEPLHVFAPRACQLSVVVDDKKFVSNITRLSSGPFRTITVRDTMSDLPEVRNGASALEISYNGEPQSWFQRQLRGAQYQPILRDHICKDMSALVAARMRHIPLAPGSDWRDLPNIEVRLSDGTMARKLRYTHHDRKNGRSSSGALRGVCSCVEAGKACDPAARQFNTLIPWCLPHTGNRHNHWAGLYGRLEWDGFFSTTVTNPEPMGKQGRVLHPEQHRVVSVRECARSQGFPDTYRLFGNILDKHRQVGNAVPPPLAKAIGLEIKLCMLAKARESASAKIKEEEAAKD
SUMO1 PPI mod: modulators of human SUMO1-mediated protein-protein interactions | P63165 | inhibition, % at 20 µM | 360,000 compounds, 0.33% hits | SUMO1 binding to a labelled peptide, TR-FRET, 1 h; in the data active = inhibition above about 37%
Scp-1 conf: Scp-1 (human) inhibition, single-dose confirmed. shares compounds with Scp1 inh. recombinant SCP-1 catalytic domain, phosphate release, malachite green absorbance. inhibition, % at 20 µM. AID 540281. 2,500 compounds, 61% hits
MG interference: counter-screen for Scp-1 inhibitors: colorimetric interference; apparent inhibition (interference), % at 20 µM; 2,500 tested, under 10 active; Colorimetric interference counterscreen, malachite green absorbance 630 nm; AID 540313; shares compounds with Scp1 inh;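 note: compounds added after enzyme reaction finished so only phosphate colour detection is probed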
Scp1 DSF: binds human Scp-1, shifting its melting temperature. AID 540329. Recombinant SCP1, Sypro Orange thermal shift Tm. shares compounds with Scp1 inh. thermal shift relative to vanadate control, % at 40 µM. 1,500 compounds, 25% hits;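 active = substances whose mean melting-temperature shift, as a percentage of the reference inhibitor's shift, reaches about 5.3%, limit read from the data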
Of the large screens only hits and unclear results are named; the others gave an inactive call (follow-up assays come after a bar, where shown).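 Rule for the calls, unless noted: active = inhibition of at least 30% at 20 µM; inactive = the rest.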

CCN1C(=O)[C@@H]2[C@@H](c3ccc(SC4CCCCC4)c(OC)c3)N3CCCC[C@@]3(C(=O)OC)[C@@H]2C1=O	Scp1 inh 53 | Scp-1 conf inactive | MG interference inactive
O=C(O)c1ccccc1C(=O)Nc1n[nH]c(=S)s1	Scp1 inh 99 | Scp-1 conf 42 | MG interference inactive | Scp1 DSF inactive
CCOc1ccc2c(c1)[N+](C)(C)C(C)(C)C=C2C	none
O=C1NC(=S)S/C1=C/c1ccc(OC(=O)c2ccco2)cc1	none
COc1ccc(C(=O)N/N=C/c2ccc(OC)c(COc3ccccc3)c2)cc1	none
O=S(=O)(c1ccccc1Br)N1CCN(c2ncccn2)CC1	none
COc1ccc2c(c1)[N+](C)(C)C(C)(C)C=C2C	Scp1 inh 93.4 | Scp-1 conf 86.2 | MG interference inactive | Scp1 DSF inactive
Cc1c(C(=O)N2CCN(C(c3ccccc3)c3ccccc3)CC2)oc2ccccc12	none
CC(C)c1ccc(N=C2NN=C(c3cccs3)CS2)cc1	none
COc1cc(C)c2sc3ccccc3c(=O)c2c1NCCN(C)C	none (no result: HKDC1 inhibitor, Scp1 inh)
O=C(CCCCCNC(=O)c1ccccc1)N/N=C/c1ccccc1O	none
CC(=O)Nc1ccc(Nc2c3c4c(cccc4n(C)c2=O)C(=O)c2ccccc2-3)cc1	none
NS(=O)(=O)c1ccc(NC(=O)CSc2nnc(NC3CC3)s2)cc1	Scp1 inh 86.6 | Scp-1 conf 46.6 | MG interference inactive | Scp1 DSF inactive
O=C1ON=C(c2ccc([N+](=O)[O-])cc2)/C1=C/c1ccccc1O	none
Cc1cc2ccccn2c1C(=O)c1ccc(N/N=C/c2ccc(C(=O)O)cc2)c([N+](=O)[O-])c1	STEP inh 99.4, Scp1 inh 114.4, DNMT1 inh 88.1, SUMO1 PPI mod 103.7 | Scp-1 conf 70.1 | MG interference inactive | Scp1 DSF 6.4
CCN1C(=O)C(=O)N(CC(=O)N(C)CC(=O)Nc2ccccc2Cl)C1=O	none | Scp-1 conf inactive | MG interference inactive
CC(C)c1cc(CNC(=O)C2CCC(=O)N(Cc3ccccc3F)C2)on1 (stereo not drawn)	none
CCOC(=O)/C(CCC[N+](C)(CC)CC)=N\O	Scp1 inh 98.7 | Scp-1 conf inactive | MG interference inactive
CCN1/C(=C2\C(=O)N(c3ccccc3)N=C2C)C=Cc2cc(C)ccc21	Scp1 inh 58 | Scp-1 conf inactive | MG interference inactive
COc1cc(/C=N/NC(=O)CC2C(=O)NN=C2C)ccc1O (stereo not drawn)	none | Scp-1 conf inactive | MG interference inactive
O=C(CSc1nc2sc3c(c2c(=O)n1-c1ccccc1)CCCC3)N/N=C/c1ccccc1C(=O)O	STEP inh 76, Scp1 inh 78 | Scp-1 conf 49 | MG interference inactive | Scp1 DSF inactive
Cc1ccsc1/C=N/NC(=O)c1sccc1C	none
N=C1/C(=C\c2ccc(OC(=O)c3ccc(F)cc3)cc2)C(=O)N=C2SC(N3CCOCC3)=NN12	Scp1 inh 66 | Scp-1 conf 56 | MG interference inactive | Scp1 DSF inactive
COc1ccc(-c2ccc3c(c2)c(-c2cccs2)c(-c2cc(OC)cc(OC)c2)n3C)cc1	none
CCCCCn1c(NC(=O)c2ccco2)c(S(=O)(=O)c2ccc(C)cc2)c2nc3ccccc3nc21	none
CCOC(=O)N1CCC(N2CC34C=CC(O3)C(C(=O)Nc3ccc(F)cc3)C4C2=O)CC1 (stereo not drawn)	Scp1 inh 90.2 | Scp-1 conf inactive | MG interference inactive
Cc1cc(C(=O)N/N=C/C=C/c2ccc(Br)cc2)n[nH]1	Scp1 inh 52.0 | Scp-1 conf 64.8 | MG interference inactive | Scp1 DSF inactive
Cc1noc(C)c1NC(=O)N(C)C[C@@H]1Oc2c(NC(=O)c3ccncc3)cccc2C(=O)N([C@H](C)CO)C[C@@H]1C	Scp1 inh 94.2 | Scp-1 conf 66.0 | MG interference inactive | Scp1 DSF inactive
CCOc1cc2[nH]c(=S)n(Cc3ccc(C(=O)NCCCN(CC)CC)cc3)c(=O)c2cc1OCC	Scp1 inh 59.1 | Scp-1 conf inactive | MG interference inactive
Cc1cc(C)c(C#N)c(Cl)n1	Scp1 inh 66 | Scp-1 conf inactive | MG interference inactive
CCOC(=O)C1CCN(C(=O)CCCCn2c(=O)[nH]c3ccccc3c2=O)CC1	Scp1 inh 68 | Scp-1 conf inactive | MG interference inactive
CCN(CC)C(=O)C(C)OC(=O)COc1ccc(Cl)cc1C (stereo not drawn)	none
CCC(C(=O)N1CCOCC1)n1nc(C)c2c(C)n(-c3ccccc3)nc2c1=O (stereo not drawn)	none
O=C(N/N=C/c1ccncc1)c1ccc(NC(=O)c2cccc(Cl)c2)cc1	Scp1 inh 68 | Scp-1 conf 35 | MG interference inactive | Scp1 DSF 15
COc1ccc(C(=O)OCC(=O)NCc2ccco2)cc1OC	Scp1 inh 56 | Scp-1 conf 53 | MG interference inactive | Scp1 DSF inactive
CCOc1ccccc1NC(=O)CCS(=O)(=O)c1ccc(Br)cc1	Scp1 inh 92.2, DNMT1 inh 104.6, SUMO1 PPI mod 56.6 | Scp-1 conf 66.9 | MG interference inactive | Scp1 DSF inactive
C[N+](C)(C)c1ccc(/C=N/Nc2nc(Cl)c(C#N)c(Cl)c2Cl)cc1	Scp1 inh 53 | Scp-1 conf inactive | MG interference inactive
O=C1CC2CCCN2C=C1I (stereo not drawn)	Scp1 inh 97 | Scp-1 conf 87 | MG interference inactive | Scp1 DSF inactive
CCOc1ccccc1OCC(=O)NCc1ccco1	Scp1 inh 58 | Scp-1 conf 60 | MG interference inactive | Scp1 DSF inactive
C[C@H](CO)N1C[C@H](C)[C@@H](CN(C)C(=O)Nc2ccc3c(c2)OCO3)Oc2c(NC(=O)c3ccncc3)cccc2C1=O	Scp1 inh 55.8 | Scp-1 conf inactive | MG interference inactive
COc1ccc(S(=O)(=O)NCCN2CCOCC2)c(C)c1C	Scp1 inh 80.6 | Scp-1 conf inactive | MG interference inactive
